DNMT1 block = human DNMT1 methyltransferase inhibitors, primary screen, biochemical, molecular beacon, fluorescence, HinP1I cleavage, uHTS. DNA (cytosine-5)-methyltransferase 1 (Homo sapiens), P26358. inhibition (reported as % activation of signal), % at 10 µM. 360,000 tested, 0.83% active; in the data active means inhibition above about 50%
SUMO1 PPI mod = modulators of SUMO1 protein-protein interactions, primary screen, biochemical, uHTS; SUMO1 binding to a labelled peptide, TR-FRET, 1 h; inhibition, % at 20 µM; 360,000 tested, 0.33% active; AID 602429, 2012; in the data active means inhibition above about 37%
Target sequence (P63165 whole entry, looked up): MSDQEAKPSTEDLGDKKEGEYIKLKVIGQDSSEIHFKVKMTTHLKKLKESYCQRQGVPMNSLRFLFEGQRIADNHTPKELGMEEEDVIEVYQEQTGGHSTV
Scp-1 inhibitor = Scp-1 phosphatase inhibitors, primary screen, biochemical, colorimetric, uHTS; AID 493091, 2011; 340,000 tested, 0.88% active; Carboxy-terminal domain RNA polymerase II polypeptide A small phosphatase 1 (Homo …; Recombinant Scp1, phosphopeptide, malachite green phosphate absorbance; inhibition, % at 20 µM;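 active means inhibition above about 50% at 20 µM, limit read from the data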;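 further: plate controls were DMSO wells with enzyme for no effect and wells lacking enzyme for full effect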
Target sequence (Q9GZU7 76-261 limits assumed): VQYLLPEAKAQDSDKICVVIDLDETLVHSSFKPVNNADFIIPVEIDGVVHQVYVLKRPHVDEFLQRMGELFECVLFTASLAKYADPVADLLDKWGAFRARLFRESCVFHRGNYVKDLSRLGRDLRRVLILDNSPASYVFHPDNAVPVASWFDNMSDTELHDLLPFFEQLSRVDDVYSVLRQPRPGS
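Material – SCP-1 phosphatase catalytic domain, residues 76-261 · Buffer or medium – Acidic Tris acetate buffer with magnesium and detergent · Also added – Phospho 17-mer peptide substrate · Compound – single 20 µM dose, 1% DMSO · Times – 45 min room-temperature reaction, 5 min colour, 30 min stabiliser · Technique – Phosphate-binding colour reagent, absorbance read at 630 nm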
LMPTP inh = LMPTP phosphatase inhibitors, primary screen, biochemical, fluorescence intensity, uHTS; Low molecular weight phosphotyrosine protein phosphatase (Homo sapiens), P24666; recombinant LMPTP-A, OMFP fluorogenic substrate; inhibition, % at 20 µM; 360,000 tested, 0.22% active; AID 651560, 2012;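 active means compounds that cut the enzyme signal by at least half of the control window in the single-dose screen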;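 further: plate controls were DMSO wells with enzyme plus substrate for no effect and substrate without enzyme for full effect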
Target sequence (P24666 whole entry, looked up): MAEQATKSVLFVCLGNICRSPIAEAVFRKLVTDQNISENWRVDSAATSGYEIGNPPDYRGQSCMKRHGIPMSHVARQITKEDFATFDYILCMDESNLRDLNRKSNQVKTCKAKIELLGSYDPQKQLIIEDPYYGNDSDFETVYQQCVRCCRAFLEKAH
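Material: LMPTP-A; amount: 0.625 nM enzyme; doses: single 20 µM dose; times: reaction 50 min, room temperature, dark; technique: fluorescence intensity of OMFP turnover product; benchmarks: no-enzyme and uninhibited controls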
STEP inh = STEP phosphatase inhibitors, primary screen, biochemical, fluorescence intensity, uHTS | AID 588621, 2011 | Tyrosine-protein phosphatase non-receptor type 5 (Homo sapiens), P54829 | recombinant STEP, OMFP fluorogenic substrate | 360,000 tested, 0.25% active | inhibition, % at 20 µM;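 active means inhibition at 20 µM, scaled per plate between control wells, above about 37%, limit read from the data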;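 further: 0% = DMSO with enzyme and substrate and 100% = substrate only without enzyme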
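Also added – OMFP at 25 µM · Test system – STEP tyrosine phosphatase · Technique – FITC-channel fluorescence of OMFP product · Schedule – 20 min at room temperature, dark · Evaluation – control-normalized % inhibition with plate pattern correction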
Numbers without * were called inactive; nt = not tested or not shown; ! = not active in a repeat. Shown are actives, neighbours in structure and some others; about 1.8% of the full set was active somewhere.

SMILES	DNMT1 block	SUMO1 PPI mod	Scp-1 inhibitor	LMPTP inh	STEP inh
O=C(CSc1c2c(nc3ccccc13)CCCC2)NCc1ccco1	0	-2	-1	-1	0
Cc1ccc(/C=C2\SC(=S)N(/N=C/c3cc([N+](=O)[O-])ccc3O)C2=O)o1	83*	45*	57*	53*	17
CC1(C)Cc2c(cnn2-c2ccc(F)cc2)C(NC(=O)C2=CC(=O)CC(C)(C)O2)C1 (configuration not stated)	3	-3	nt	-2	0
CCC(C(=O)OCC(=O)Nc1ccc2[nH]c(=O)[nH]c2c1)c1ccccc1 (configuration not stated)	3	43*	-6	0	-1
CCOC(=O)C1CCN(C(=O)CN2C(=O)COc3ccc(C(C)(C)C)cc32)CC1	0	0	-9	0	-3
Nc1ccc2nc(CCCO)[nH]c2c1	-12	-2	-6	1	-1
COc1ccc(Br)cc1/C=c1\sc2nc(-c3ccco3)nn2c1=O	106*	37	88*	19	12
COc1ccc(/C=N/Nc2nc(C(=O)O)cs2)cc1	9	6	41	64*	18
Cn1c(SCC(=O)Nc2ccc3nc(SCC(=O)N4CCCC4)sc3c2)nnc1-c1ccc(N)cc1	24	63*	65*	31	6
O=C1C=C(N2CCOCC2)c2cccc3cccc1c23	5	-34	nt	9	1
O=C(O)c1cccc2c1-c1ccc(Cl)cc1C2=O	0	-28	0	-3	-2
CCn1c(C)[n+](CC(O)COCC2CC=CCC2)c2ccccc21 (configuration not stated)	-1	0	86*	0	-3
COc1ccc(-c2cc(NC=O)c3ncc(-c4cccc(C(F)(F)F)c4)n3c2)cc1OC	9	-3	nt	3	0
CCn1cc(C(=O)O)c(=O)c2cnc(N3CCN(C(=S)NC(=O)c4ccc(Cl)cc4Cl)CC3)nc21	2	12	-6	51*	3
C#CCOCCOCCOCCNc1nc(N2CCN(C(=O)CCCCCCCCCCNC(=O)[C@H]([C@@H](C)CC)n3cc(CCCCN=C(N)N)nn3)CC2)nc(N2CCN(C(=O)CCCCCCCCCCNC(=O)[C@@H]([C@H](C)O)n3cc(C)nn3)CC2)n1	-108	86*	35	9	6
CC[n+]1c(/C=C(\C)Nc2ccccc2)sc2ccccc21	-3	-1	79*	1	1
Cc1ccc(-n2c(N)c(C(=O)N3CCCCC3)sc2=S)cc1	-2	-30	3	-1	5
COc1cccc(Cn2c(N)c(C#N)c3nc4ccccc4nc32)c1OC	40	40*	6	9	2
Nc1cccc2nc3ccccc3cc12	69*	-24	-6	13	-1
O=C1C(C2=C(O)c3ccccc3C2=O)=Nc2ccccc21	41	-6	52*	1	27
O=C1c2cccnc2C(=O)N1Cc1ccc(S(=O)(=O)N2CCN(c3ccc(Cl)cc3)CC2)cc1	-1	60*	-11	2	2
O=C(Nc1nccs1)c1ccc(CSc2ccccc2)o1	0	7	4	49*	0
Cn1c(=O)c(=O)n(C)c2cc([N+](=O)[O-])c([N+](=O)[O-])cc21	-5	-36	0	-1	4
CC(=O)c1cccc(OC(=O)C2=CC=CN3CCS(=O)(=O)N=C23)c1	3	-8	-5	-1	3
CC[C@@]1(C(=O)OC)N[C@H](CN(C)C(=O)c2ccc(F)cc2)[C@@H]2C(=O)N(C)C(=O)[C@@H]21	1	-1	-4	-1	-3
SMILES	DNMT1 block	SUMO1 PPI mod	Scp-1 inhibitor	LMPTP inh	STEP inh
CC[n+]1c(/C=C/C=C/N(C(C)=O)c2ccccc2)sc2cc(OC)ccc21	nt	nt	61*	nt	nt
Cc1ccc2nc(-c3ccco3)c(CC3CCCCC3)n2c1	1	0	nt	0	-1
COC(=O)c1ccc(C(=O)Nc2ccc(N)cc2N)cc1	-18	47*	-9	6	1
Cc1ccc(NC(=O)C(=O)NCCCN2CCCC2=O)cc1	1	0	2	0	-1
COC(=O)c1cccc(-n2sc3ccccc3c2=O)c1	5	-2	95*	-2	2
CCCCCCCN1C(Nc2ccccc2)=NC[C@@H]1Cc1ccccc1	58*	-5	3	3	2
COc1cccc2nc3c(C(=O)NCCN(C)C)cccc3cc12	60*	-34	5	2	-3
COc1ccc(S(=O)(=O)NCCOc2ccc(Cl)cc2)cc1	0	3	-10	0	2
Nc1ccc(Cn2ccc3c4c(N)nc(N)nc4ccc32)cc1	-4	27	17	64*	2
O=C1C=CC(=O)c2c(O)c(N3CCN(CCO)CC3)c(Cl)c(O)c21	103*	91*	73*	76*	27
C=C(C)CNC(=O)CCc1nnc(C2(c3ccc(Cl)cc3)CCC2)o1	4	-2	-1	0	-3
O=c1oc2c(CN3CCCCC3)c(O)ccc2cc1-c1nc2ccccc2[nH]1	7	-1	-6	-1	-6
CCOC(=O)/C(=C\c1cccc(O)c1)c1nc2sc(C)c(C)c2c(=O)[nH]1	-8	-1	4	7	85*
Nc1ccc2nc3c(=O)n(C4CCCCC4)c(=O)[nH]c3nc2c1	34	-21	-9	-2	-60
CSc1ncccc1C(=O)Nc1cccc(S(=O)(=O)N(C)c2ccccc2)c1	-4	-3	4	2	3
Cc1ccc(NC(=O)CC(C)CC(=O)NCc2ccccc2)cc1Cl (configuration not stated)	-1	0	-5	1	0
O=C(NCc1cnn(-c2ccccc2)c1)C1CCC(=O)N(C2CC2)C1 (configuration not stated)	1	2	-6	-2	-1
CC(OC(=O)c1ccccn1)C(=O)Nc1ccc2c(c1)OCCO2 (configuration not stated)	2	4	-1	-1	1
N#Cc1ccc(-c2nc3ccc(Cl)cn3c2Cc2ccsc2)cc1	1	-1	nt	0	0
CCOC(=O)c1ccc(NC(=O)c2ccccc2)cc1	3	2	-7	-1	-5
Cc1ccc(/C=C2/Sc3ccc(C(=O)NCc4ccccn4)cc3NC2=O)cc1	24	50*	6	19	12
OC[C@@H]1CN(Cc2ccc(-c3ccccc3)cc2)C[C@H](n2cnc3c(NC4CCC4)ncnc32)O1	-4	-3	nt	1	-1
O=c1c2ccccc2sn1-c1nccs1	0	5	96*	1	0
CCOc1ccc(NC(=O)c2ccc(CNc3c(N4CCCC4)c(=O)c3=O)cc2)cc1	4	45*	-2	-1	0
